# MC4R ag barr: human MC4R agonism via beta-arrestin; U2OS MC4R beta-arrestin complementation, luminescence; percent of melanotan II response, DMSO zero; activation, % at 8.9 µM; P32245; 360,000 tested, 0.98% active;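 active = activation above a per-plate cutoff, the mean activation of sample wells on that plate plus 3 SD, cut at about 8% in these data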
# MC4R antag cAMP: blocks human MC4R cAMP signaling | AID 540295 | MC4R-expressing cells, MTII-stimulated cAMP, LANCE TR-FRET | inhibition, % at 6.5 µM | 360,000 tested, 0.48% active;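 active = inhibition above its plate's cutoff, the mean of tested wells on that plate plus 3 SD, cut at about 29% in these data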;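 also: 0% = Melanotan II alone and 100% = Melanotan II plus saturating MCL0020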
#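 System: U2OS cells stably expressing human melanocortin 4 receptor (MC4R). Reagent: Melanotan II challenge after compound preincubation. Doses: 6.5 µM. Times: 30-min compound, 1-h challenge, 1-h detection, room temperature. Measured by: TR-FRET with Eu-cAMP and labeled anti-cAMP, 671 nm. Replicates: singlicate.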
# PG9 Ab binder: PG9 antibody binding by small molecule; TR-FRET gp120-PG9 antibody binding; inhibition, % at 6.7 µM; 360,000 tested, 0.43% active; in the data active = inhibition above about 8.5%
# NR1D1 modulator: modulates human Rev-erb alpha binding to DNA; P20393; Rev-erbα–FITC-DNA binding, fluorescence polarization, 90 min; activity, % at 10 µM; 370,000 tested, 0.79% active;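 active = activity above about 14%, limit read from the data; passing the limit was not always enough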;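 also: 0% = DMSO wells with 35 nM protein and 100% = DMSO wells with 750 nM protein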
# NTR1 agonist: activates human neurotensin receptor 1; P30989; NTR1-U2OS beta-arrestin-GFP spot imaging, agonist mode; activation, % at 20 µM; 330,000 tested, 0.17% active;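 active = activation at or above 40% of the spot to cytoplasm intensity ratio, with at least 20 cells analyzed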;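 also: 0% = DMSO without peptide and 100% = 100 nM NTR1 peptide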
# Target sequence (P30989 whole entry, looked up): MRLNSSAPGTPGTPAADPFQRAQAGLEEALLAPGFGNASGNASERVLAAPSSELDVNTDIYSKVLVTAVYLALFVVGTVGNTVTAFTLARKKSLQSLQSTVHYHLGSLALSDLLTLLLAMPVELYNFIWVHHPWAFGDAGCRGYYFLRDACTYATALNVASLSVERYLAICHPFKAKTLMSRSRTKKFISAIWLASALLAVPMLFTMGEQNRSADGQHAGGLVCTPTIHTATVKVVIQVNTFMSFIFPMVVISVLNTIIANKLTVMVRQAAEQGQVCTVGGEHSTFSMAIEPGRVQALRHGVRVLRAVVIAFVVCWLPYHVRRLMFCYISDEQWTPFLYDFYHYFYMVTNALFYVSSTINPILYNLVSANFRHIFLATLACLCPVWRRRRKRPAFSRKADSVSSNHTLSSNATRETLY
# Rev-erbA confirm: confirmation of modulators of human Rev-erb alpha DNA binding. shares compounds with NR1D1 modulator. Rev-erb alpha FITC-DNA binding, fluorescence polarization, 90 min. activation, % at 25 µM. 3,000 tested, 61% active. AID 1259319;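 active = activation at or above a set limit, or at least 3 SD above the negative control mean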;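 also: 0% = 35 nM protein with DMSO and 100% = 750 nM protein high control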
# RORg counter: affects RORgamma DNA binding in a Rev-erb alpha counter-screen | IC50, µM | shares compounds with NR1D1 modulator | purified RORgamma protein-FITC-DNA binding, fluorescence polarization | 910 tested, 8% active;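 active = Compounds whose fitted half-maximal concentration for disrupting protein-DNA binding is below 10 micromolar; the record names Rev-erb in its text, so the target is in doubt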
# * marks the source's active call; other numbers are inactive results; i = inactive; nt = not tested or not shown. Most compounds without a hit are left out; they make up all but 2.5% or so of the library.
SMILES,MC4R ag barr,MC4R antag cAMP,PG9 Ab binder,NR1D1 modulator,NTR1 agonist,Rev-erbA confirm,others
CCOc1ccc(C(=O)Nc2sc3c(c2C(=O)OC)CC(C)(C)NC3(C)C)cc1,1,2,-1,70*,0,-9,
CC1CCC(C(C)C)C(OCC(O)CNC(C)(C)C)C1 (stereo not drawn),-2,-2,1,-1,1,nt,
CN(C)c1ccc(N=Nc2ccccc2C(=O)OCC(=O)NCC2CCCCC2)cc1,-2,9,-3,29*,16,36*,RORg counter=>40
Cc1cccc(N2C(=O)CC(Sc3nc(C)cc(C)n3)C2=O)c1 (stereo not drawn),-2,0,-1,1,2,nt,
Nn1c(SCC(=O)NC2CCCCC2)nnc1-c1ccc(Cl)cc1,0,6,4,-3,5,nt,
CCCCn1c(SCC(=O)Nc2cc(C)on2)nc2ccccc2c1=O,0,27,1,43*,-1,14,
N#Cc1nc(-c2ccc(OCc3ccc(Cl)cc3)cc2)oc1N1CCOCC1,0,2,-1,38*,1,-3,
CCOC(=O)Nc1ccc2c(COC(=O)CN(C)S(=O)(=O)c3ccc(C)cc3)cc(=O)oc2c1,-1,2,4,46*,0,14,
CN(C(=O)[C@@H](C1CC1)[C@@H](O)c1ccc2ccccc2c1)c1ccccc1,nt,nt,nt,4,nt,nt,
COc1ccc(NC(=O)COc2nc3ccccc3nc2N2CCOCC2)c(OC)c1,-2,2,-4,24*,1,10,
Cc1cc(C)cc(NC(=S)/C(=C(\[O-])c2ccc(Cl)cc2Cl)[n+]2ccc(C(C)(C)C)cc2)c1,-2,4,-3,36*,2,31*,RORg counter=7.9*
COc1ccc(/C=C/c2c(-c3ccc(OC)cc3)sc3ccc(N4CCOCC4)cc23)cc1,-2,5,nt,nt,3,nt,
COc1cc(O)c(C(CC(=O)N2CCC(C)CC2)c2ccc3c(c2)OCO3)c(OC)c1 (stereo not drawn),nt,nt,nt,-4,nt,nt,
CCC(C#Cc1ccccc1)N(C)C(N)=NC(=O)/C=C/c1ccccc1 (stereo not drawn),nt,nt,nt,-8,nt,nt,
COC(=O)c1cc(-c2cc(Cl)cc(Cl)c2)c(=O)n2c1CCC2,nt,nt,nt,11,nt,nt,
O=C(NCC1COCCO1)C1CCN(S(=O)(=O)c2cccc3ccccc23)CC1 (stereo not drawn),nt,nt,nt,7,nt,nt,
CCOc1ccc(S(=O)(=O)N(C)c2ccc(OCC(=O)Nc3nc(-c4cc(OC)ccc4OC)cs3)cc2)cc1,2,0,0,25*,1,30*,
CCc1ccc(C(=O)COC(=O)c2ccc(-c3nnc(-c4ccccc4)o3)cc2)cc1,-1,-1,-3,23*,3,8,
CCCC[C@@H]1C(=O)N2N=C(c3ccccc3)c3ccccc3[C@H]2N2N=C(c3ccccc3)c3ccccc3[C@@H]12,nt,nt,nt,5,nt,nt,
Cc1cccc2cc(C(c3nnnn3Cc3ccccc3)N3CCN(C)CC3)c(=O)[nH]c12 (stereo not drawn),-1,3,nt,nt,-2,nt,
O=C(COC(=O)/C=C/c1ccccc1Cl)NCc1ccccc1,1,-4,0,4,0,nt,
CCOC(=O)[C@@]12CN(C(=O)OC(C)(C)C)CC=C1N(Cc1ccc(OC)cc1)C(=O)[C@H]2CC(=O)NCCc1ccccc1OC,nt,nt,nt,-1,nt,nt,
COC[C@@H](O)[C@H]1OCc2cccc(OC)c2[C@@H]1/C=C/c1ccccc1,nt,nt,nt,5,nt,nt,
CCOC(=O)c1sc(NC(=O)c2ccc(S(=O)(=O)N(C)C)cc2)nc1C,0,7,-2,36*,1,38*,RORg counter=>40
C=CCN(CC#CC(=C)C)CC1CC1,nt,nt,nt,7,nt,nt,
SMILES,MC4R ag barr,MC4R antag cAMP,PG9 Ab binder,NR1D1 modulator,NTR1 agonist,Rev-erbA confirm,others
CCOC(=O)N1C(=O)C[C@](Sc2ccc(OC)cc2)(C(=O)N2CCOCC2)[C@H]1c1ccc(OC)cc1,nt,nt,nt,-1,nt,nt,
Cc1cc(C)nc(N/N=C/C2=C(N3CCOCC3)C(=C\c3ccc(Cl)cc3)/CC2)n1,-4,8,-1,2,1,nt,
CN(CCO)c1ccc(C=NNc2ccc([N+](=O)[O-])cc2S(=O)(=O)Nc2ccccc2C(=O)O)cc1,-4,-1,-2,21*,-1,4,
COc1cccc(CC(=O)Nc2sc3c(c2C(N)=O)CCCC3)c1,-2,8,7,29*,4,2,
Cc1ccc(-c2nnc(-n3ncc(C#N)c3N)c3ccccc23)cc1C,4,13,-1,33*,2,27*,
COc1ccc(Cn2ccc3ccc(-c4ccc5ccn(Cc6ccc(C#N)cc6)c5c4)cc32)cc1,nt,nt,nt,38*,nt,1,
O=C(O)c1cc(-c2ccc3c(c2)OCO3)nc2ccc(Cl)cc12,1,5,0,-2,0,nt,
CCOC(=O)CCSc1nc(-c2ccc3c(c2)OCO3)cc(C(F)(F)F)c1C#N,-2,1,-2,21*,6,15,
C/C(=N\NC(=O)COc1cccc(C)c1)c1ccc2ccccc2c1O,3,5,1,217*,2,165*,RORg counter=>40
Cc1ccc(C=C(C#N)C(=O)c2ccccc2)cc1,nt,nt,2,-6,nt,nt,
CCCn1c(SCN2C(=O)c3ccccc3C2=O)nc2cc(Cl)ccc2c1=O,-1,19,-2,39*,4,-40,
O=C(Nc1cccc(C(F)(F)F)c1)c1cc(Br)cc2c1OCC2,-1,5,0,28*,-1,31*,RORg counter=4.5*
O=C(OC12CCCN(C1)/C(=C/c1ccccc1)C2)c1ccccc1 (stereo not drawn),nt,nt,nt,5,nt,nt,
COc1ccc(-n2cc(C(=O)c3cc4ccccc4oc3=O)c(C(C)=O)n2)cc1,1,4,0,23*,-1,9,
Cc1ccc(S(=O)(=O)NCC2CCN(C(=O)C(=O)c3cccs3)CC2)cc1,nt,nt,-1,-6,nt,nt,
CC1CC1C(=O)Nc1nc(-c2cccs2)c(-c2cccs2)s1 (stereo not drawn),-2,4,4,53*,13,75*,RORg counter=i
COC(=O)C1CN(Cc2cn(CCC3OCCO3)nn2)CCS(=O)(=O)N1Cc1ccc(Cl)cc1 (stereo not drawn),nt,nt,nt,0,nt,nt,
O=C(NCc1cccc(Cl)c1)O[C@H]1CC[C@@]23CCCN2C(=O)CCC[C@H]3C1,nt,nt,nt,-3,nt,nt,
O=C(c1ccoc1)N1CCN(c2cc(-c3ccccc3)nc3cc(-c4ccc(Br)cc4)nn23)CC1,2,16,1,-1,nt,nt,
Cc1cc(N(C)C(=O)c2ccc3c(c2)S(=O)(=O)c2cc(Cl)ccc2C3=O)c(C(F)(F)F)o1,-1,3,-3,20*,6,20*,
COc1cccc(CNC(=O)c2nnn(CC(=O)Nc3ccc(Br)cc3)c2N)c1,-1,-1,0,19*,1,6,
c1csc(-c2nc(-c3ccc(-c4ccon4)s3)no2)c1,-1,-7,5,21*,0,11,

# Screens: PubChem BioAssay, several laboratories
